Assay results: ChEMBL document CHEMBL4725242, “Discovery of GS-9688 (Selgantolimod) as a Potent and Selective Oral Toll-Like Receptor 8 Agonist for the Treatment of Chronic Hepatitis B” (J Med Chem, 2020)
Active and inactive are the calls of the source.

Tests used:
[1] = Clearance in cynomolgus monkey at 0.1 mg/kg, iv administered as 30 mins infusion by HPLC-MS analysis; assay type: ADME, organism-based, Macaca fascicularis; conditions: in vivo
In short: (§1)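 30-min intravenous infusion: Sprague Dawley rats 1 mg/kg, beagle dogs 0.25 mg/kg, cynomolgus monkeys 0.1 mg/kg; n = 3 per species, reported as mean ± SD.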

[2] = Drug absorption in cynomolgus monkey at 3 mg/kg, po administered via gavage by HPLC-MS analysis; assay type: ADME, organism-based, Macaca fascicularis; conditions: in vivo, read-out: Drug absorption
In short: (§2)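 Oral dosing in 2% ethanol/40% PEG 300/58% 0.01N HCl: Sprague Dawley rats 5 mg/kg, beagle dogs 0.5 mg/kg, cynomolgus monkeys 3 mg/kg.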

[3] = Drug excretion in bile duct-cannulated Sprague-Dawley rat urine; assay type: ADME; conditions: in vivo
[4] = biological target: T1, Interferon-induced helicase C domain-containing protein 1 (Homo sapiens) (UniProt Q9BYX4); assay: Agonist activity at human MDA5 expressed in HEK293 cells assessed as induction of IFN-inducible ISG54 promoter activity up to 10 uM after overnight incubation by secreted lucia luciferase reporter gene assay; assay type: cell-based; conditions: dose microM <=10
T1 sequence (whole entry): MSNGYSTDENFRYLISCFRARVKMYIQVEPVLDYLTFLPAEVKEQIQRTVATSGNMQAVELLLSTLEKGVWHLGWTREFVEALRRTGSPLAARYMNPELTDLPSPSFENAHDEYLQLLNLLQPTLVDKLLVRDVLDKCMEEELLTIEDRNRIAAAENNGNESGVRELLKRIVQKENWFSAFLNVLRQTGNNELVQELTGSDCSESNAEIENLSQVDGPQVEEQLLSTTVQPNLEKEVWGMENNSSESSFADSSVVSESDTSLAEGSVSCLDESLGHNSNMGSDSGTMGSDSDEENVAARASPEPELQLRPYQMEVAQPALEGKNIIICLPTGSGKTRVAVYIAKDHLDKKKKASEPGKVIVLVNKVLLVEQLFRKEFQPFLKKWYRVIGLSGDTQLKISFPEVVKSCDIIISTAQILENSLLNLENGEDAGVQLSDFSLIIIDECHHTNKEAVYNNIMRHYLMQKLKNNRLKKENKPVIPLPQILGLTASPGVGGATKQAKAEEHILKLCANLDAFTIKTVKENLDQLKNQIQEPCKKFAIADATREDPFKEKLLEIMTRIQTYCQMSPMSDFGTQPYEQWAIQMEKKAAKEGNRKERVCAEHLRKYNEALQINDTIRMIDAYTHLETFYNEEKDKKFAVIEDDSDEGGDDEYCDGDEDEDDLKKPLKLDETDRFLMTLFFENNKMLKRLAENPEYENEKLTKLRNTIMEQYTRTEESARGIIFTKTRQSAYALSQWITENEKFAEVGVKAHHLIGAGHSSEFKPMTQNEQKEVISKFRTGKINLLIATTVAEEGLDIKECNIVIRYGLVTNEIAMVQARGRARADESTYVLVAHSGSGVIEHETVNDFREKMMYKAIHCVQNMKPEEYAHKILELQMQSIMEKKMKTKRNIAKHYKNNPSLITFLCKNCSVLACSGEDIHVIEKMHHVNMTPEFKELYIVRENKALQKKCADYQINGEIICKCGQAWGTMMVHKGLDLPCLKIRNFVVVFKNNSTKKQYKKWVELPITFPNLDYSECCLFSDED
In short: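 HEK293 cells stably expressing individual human TLRs or other innate immune receptors, used as reporter gene assays. Minimum effective concentration defined as the level giving a 3-fold rise over background.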

[5] = Volume of distribution at steady state in cynomolgus monkey at 0.1 mg/kg, iv administered as 30 mins infusion by HPLC-MS analysis; assay type: ADME, organism-based, Macaca fascicularis; conditions: in vivo, read-out: Vdss; in short: as §1
[6] = AUC (infinity) in cynomolgus monkey at 3 mg/kg, po administered via gavage by HPLC-MS analysis; assay type: ADME, organism-based, Macaca fascicularis; design: route oral, time infinity, dose 3 mg/kg; conditions: in vivo; in short: as §2
Homo sapiens = species on record: Homo sapiens; assay: Selectivity ratio of EC50 for TLR7 in human cryopreserved PBMC assessed as induction of IFNalpha production to EC50 for TLR8 in human cryopreserved PBMC assessed as induction of IL-12p40 production
In short: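 Cryopreserved healthy-donor human PBMC, recovered 2 h at 37°C/5% CO2, then 100k cells/well in RPMI/10% FBS exposed 24 h at 37°C to a 10-point half-log dilution series (0.5% final DMSO). Supernatant IFNα-2a quantified by MSD electrochemiluminescence immunoassay. Normalized to 10 µM GS-9620 positive and DMSO negative controls; EC50 from 4-parameter logistic fit. For the ratio, divided by the IL-12p40 EC50 from the same PBMC screen.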

[7] = Half life in cynomolgus monkey at 0.1 mg/kg, iv administered as 30 mins infusion by HPLC-MS analysis; assay type: ADME, organism-based, Macaca fascicularis; conditions: in vivo; in short: as §1
Toll-like receptor 8 = biological target: T2, Toll-like receptor 8 (Homo sapiens, UniProt Q9NR97); assay: Agonist activity at TLR8 in human cryopreserved PBMC assessed as induction of IL-12p40 production measured after 24 hrs
T2 sequence (Q9NR97 whole entry): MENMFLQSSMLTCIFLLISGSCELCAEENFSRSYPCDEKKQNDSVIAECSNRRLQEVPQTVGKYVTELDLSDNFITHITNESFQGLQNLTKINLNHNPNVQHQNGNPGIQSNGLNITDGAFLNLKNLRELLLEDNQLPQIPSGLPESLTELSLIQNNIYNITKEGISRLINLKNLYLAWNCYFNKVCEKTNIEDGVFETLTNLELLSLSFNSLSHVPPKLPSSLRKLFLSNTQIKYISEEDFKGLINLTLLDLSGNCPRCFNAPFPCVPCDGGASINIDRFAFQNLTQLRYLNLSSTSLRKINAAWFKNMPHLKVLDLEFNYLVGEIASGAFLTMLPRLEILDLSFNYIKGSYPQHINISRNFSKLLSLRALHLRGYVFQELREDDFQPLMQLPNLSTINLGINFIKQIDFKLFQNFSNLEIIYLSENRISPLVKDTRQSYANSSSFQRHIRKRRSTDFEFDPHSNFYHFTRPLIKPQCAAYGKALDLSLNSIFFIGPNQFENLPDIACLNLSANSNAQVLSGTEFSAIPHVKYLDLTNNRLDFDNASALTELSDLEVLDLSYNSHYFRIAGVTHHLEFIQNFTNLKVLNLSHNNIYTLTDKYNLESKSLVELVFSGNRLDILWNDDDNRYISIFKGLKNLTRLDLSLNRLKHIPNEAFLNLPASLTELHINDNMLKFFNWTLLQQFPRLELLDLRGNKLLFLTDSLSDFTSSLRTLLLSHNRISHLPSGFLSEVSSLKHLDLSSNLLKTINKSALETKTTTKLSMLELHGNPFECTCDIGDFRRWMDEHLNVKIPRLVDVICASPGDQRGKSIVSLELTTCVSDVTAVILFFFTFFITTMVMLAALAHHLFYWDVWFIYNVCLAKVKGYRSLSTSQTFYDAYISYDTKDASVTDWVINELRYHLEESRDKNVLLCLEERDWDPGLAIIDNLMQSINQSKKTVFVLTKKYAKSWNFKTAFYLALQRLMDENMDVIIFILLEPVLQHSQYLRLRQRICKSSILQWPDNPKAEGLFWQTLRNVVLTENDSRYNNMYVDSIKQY

clearance [1]: 103 mL/min/kg
Fa [2]: 100%
Drug excretion [3]: Active
Activity [4]: inactive
Vd [5]: 2.1 L/kg
AUC(0-inf) [6]: 4.7 nM·h
Ratio EC50 (Homo sapiens): > 185
half-life [7]: 40.2 min
EC50 (Toll-like receptor 8): 220 nM
Structure (SMILES): CCCC[C@](C)(CO)Nc1nc(N)nc2cc(F)cnc12 [SELGANTOLIMOD]
